This is an account of results in ChEMBL document CHEMBL1126975 (J Med Chem, 1993).

Data set [1] deals with T1, Amine oxidase [flavin-containing] B (Rattus norvegicus, UniProt P19643).
T1 sequence (P19643 whole entry): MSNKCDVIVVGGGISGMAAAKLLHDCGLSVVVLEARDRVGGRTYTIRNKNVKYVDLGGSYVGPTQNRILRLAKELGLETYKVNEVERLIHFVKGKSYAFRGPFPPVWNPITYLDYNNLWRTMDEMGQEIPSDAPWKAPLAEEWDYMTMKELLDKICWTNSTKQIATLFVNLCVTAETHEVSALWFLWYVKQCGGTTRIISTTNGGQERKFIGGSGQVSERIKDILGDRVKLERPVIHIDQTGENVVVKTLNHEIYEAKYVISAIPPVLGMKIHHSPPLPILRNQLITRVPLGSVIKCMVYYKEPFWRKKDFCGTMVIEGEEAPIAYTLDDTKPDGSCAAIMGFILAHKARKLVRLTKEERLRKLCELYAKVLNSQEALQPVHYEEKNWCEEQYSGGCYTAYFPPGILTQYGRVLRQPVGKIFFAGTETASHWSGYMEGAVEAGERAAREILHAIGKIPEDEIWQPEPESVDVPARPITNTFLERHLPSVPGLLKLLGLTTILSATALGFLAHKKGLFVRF
The data set can be described thus: Ex-Vivo Time course of evaluation for the percentage inhibition of MAO-B for 4 hr at single dose 5 mg/kg through oral gavage (p<0.001). The class given is organism-based. Set-up: dose 5 mg/kg, route oral. The method, boiled down: (§1)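 Fasted male Sprague-Dawley rats (150 g) dosed orally by gavage, drug suspended in Tween 80 plus 0.5% methylcellulose; vehicle controls. The 100 mg/kg arm was dosed daily for 9 days. Four rats per time point; brains frozen and homogenized in 0.1 M phosphate pH 7.4. Assayed at 37 °C with 8 μM [14C]PEA for 1 min; toluene/ethyl acetate extraction. Percent inhibition vs control, mean ± SEM.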

The target in data set [2] is T1, Amine oxidase [flavin-containing] B. The data set can be described thus: Ex-Vivo Time course of evaluation for the percentage inhibition of MAO-B for 0.5 hr at single dose 5 mg/kg through oral gavage (p<0.001). The class given is organism-based. The arrangement: dose 5 mg/kg, route oral. The method, boiled down:
as §1

Data set [3] shares this target. The data set can be described thus: Ex-Vivo Time course of evaluation for the percentage inhibition of MAO-B for 1 hr at single dose 5 mg/kg through oral gavage (p<0.001). The class given is organism-based. Set-up: dose 5 mg/kg, route oral. The method in brief: as §1
For data set [4] the target is unchanged. Put plainly: Ex-Vivo percentage inhibition of MAO-B after 24 hr single 5 mg/kg dose by oral gavage. The class given is organism-based. The arrangement: dose 5 mg/kg, route oral. The method in brief: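 Ex vivo oral gavage in fasted male Sprague-Dawley rats (Tween 80 / 0.5% methylcellulose), four rats per group. Brain homogenate taken 24 h after dosing. MAO B assayed with 8 μM [14C]PEA, 1 min at 37 °C; percent inhibition vs vehicle control.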

Data set [5] shares this target. The data set can be described thus: Ex-Vivo Time course of evaluation for the percentage inhibition of MAO-B for 48 hr at single dose 5 mg/kg through oral gavage. The data set is classed as organism-based. The arrangement: dose 5 mg/kg, route oral. The method, boiled down:
as §1

The target is the same in data set [6]. Put plainly: In vitro inhibitory activity on rat brain MAO-B. The method, boiled down: (§2)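 Radiochemical assay at 37 °C, pH 7.4: MAO A with 10 μM [14C]5-HT, MAO B with 5 μM [14C]PEA. Drug preincubated 20 min with enzyme. Three experiments in duplicate.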
Data set [7] concerns the target T2, Amine oxidase [flavin-containing] A (Rattus norvegicus, UniProt P21396).
T2 sequence (P21396 whole entry): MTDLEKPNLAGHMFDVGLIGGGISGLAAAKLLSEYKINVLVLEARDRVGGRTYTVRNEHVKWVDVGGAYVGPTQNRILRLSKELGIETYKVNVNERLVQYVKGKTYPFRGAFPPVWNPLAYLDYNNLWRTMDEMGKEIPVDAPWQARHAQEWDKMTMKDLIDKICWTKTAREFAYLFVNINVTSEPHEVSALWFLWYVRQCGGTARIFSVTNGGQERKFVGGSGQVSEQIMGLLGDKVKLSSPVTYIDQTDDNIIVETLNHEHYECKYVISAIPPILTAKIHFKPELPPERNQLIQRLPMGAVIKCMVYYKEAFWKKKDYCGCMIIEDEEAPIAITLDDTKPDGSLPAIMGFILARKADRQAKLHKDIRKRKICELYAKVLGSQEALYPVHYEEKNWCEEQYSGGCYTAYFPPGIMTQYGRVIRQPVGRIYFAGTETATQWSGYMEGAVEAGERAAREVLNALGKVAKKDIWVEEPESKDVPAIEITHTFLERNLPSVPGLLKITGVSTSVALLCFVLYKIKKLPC
The data set can be described thus: In vitro inhibitory activity on rat brain by monoamine oxidase A (MAO-A). The method, boiled down:
as §2

Data set [8] deals with T1, Amine oxidase [flavin-containing] B. Put plainly: Compound was evaluated for the reversibility test for the percentage inhibition of MAO B at 6.25 nM after the test at 12.5 nM. The method, boiled down:
(§3)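 Rat brain crude mitochondrial fraction (1.94 mg protein/mL) preincubated 1 h at 37 °C with or without inhibitor at 6.25 or 12.5 nM. Then diluted 200-fold in 100 mM phosphate pH 7.4 with 100 μM PEA, held 4 h at 37 °C, pelleted, and washed 1 h in buffer without PEA. Assayed under standard conditions (PEA 1 min); percent inhibition vs control.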

Data set [9] shares this target. Put plainly: Compound was evaluated for the reversibility test for the percentage inhibition of MAO B at 6.25 nM before the test at 12.5 nM.
The target is the same in data set [10]. Put plainly: Compound was evaluated for the time-dependence inhibition of MAO-B at 20 minutes pre-incubation periods. The method in brief:
(§4)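 Male Sprague-Dawley rat brain crude mitochondrial fraction, MAO B. Drug preincubated with enzyme at 37 °C for 0, 20, 30 or 60 min, then radiochemical assay with 5 μM [14C]PEA at pH 7.4. IC50 read graphically from 9–12 concentrations; three experiments in duplicate.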

Data set [11] has the same target. Put plainly: Ex-Vivo Time course of evaluation for the percentage inhibition of MAO-B for 24 hr at single dose 1500 mg/kg through oral gavage (p<0.001). The class given is organism-based. The arrangement: dose 1500 mg/kg, route oral. The method in brief:
as §1

Data set [12] shares this target. The data set can be described thus: Compound was evaluated for the time-dependence inhibition of MAO-B at 60 minutes preincubation periods. The method in brief: as §4
Data set [13] has the same target. Put plainly: Compound was evaluated for the time-dependence inhibition of MAO-B at 0 minute pre-incubation periods. The method in brief:
as §4

Data set [14] has the same target. Put plainly: Ex-Vivo Time course of evaluation for the percentage inhibition of MAO-B for 0.5 hr at single dose 1 mg/kg through oral gavage [p<0.01 (Bonferroni's test)]. The data set is classed as organism-based. Set-up: dose 1 mg/kg, route oral. The method in brief:
as §1

Data set [15] shares this target. Put plainly: Ex-Vivo Time course of evaluation for the percentage inhibition of MAO-B for 1 hr at single dose 1 mg/kg through oral gavage (p<0.001). The data set is classed as organism-based. Set-up: dose 1 mg/kg, route oral. The method, boiled down: as §1
Data set [16] has the same target. The data set can be described thus: Ex-Vivo Time course of evaluation for the percentage inhibition of MAO-B for 1 hr at single dose 100 mg/kg through oral gavage (p<0.001). The class given is organism-based. The arrangement: dose 100 mg/kg, route oral.
The target is the same in data set [17]. The data set can be described thus: Ex-Vivo Time course of evaluation for the percentage inhibition of MAO-B for 24 hr at single dose 1 mg/kg through oral gavage (not significant Wilcoxom''s test). The data set is classed as organism-based. The arrangement: dose 1 mg/kg, route oral. The method, boiled down:
as §1

In data set [18] the target is T2, Amine oxidase [flavin-containing] A. The data set can be described thus: In Vitro evaluation for the inhibitory activity on rat brain by MAO-A. The method in brief:
(§5)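 Male Sprague-Dawley rat brain crude mitochondrial fraction, 0.195 mg protein/mL. Radiochemical assay at 37 °C, pH 7.4: MAO A with 10 μM [14C]5-HT, MAO B with 5 μM [14C]PEA. Drug preincubated 20 min with enzyme. […] Three experiments in duplicate.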

For data set [19], the target named is T1, Amine oxidase [flavin-containing] B. Put plainly: Ex-Vivo Time course of evaluation for the percentage inhibition of MAO-B for 24 hr at single dose 1500 mg/kg through oral gavage. Set-up: dose 1500 mg/kg, route oral. The data set is classed as organism-based.
Data set [20] can be described thus: Selectivity for B form was estimated by the ratio of IC50 (MAO A) at 60 min to that of (MAO B).
The target of data set [21] is T1, Amine oxidase [flavin-containing] B. The data set can be described thus: Compound was evaluated for the reversibility test for the percentage inhibition of MAO B at 6.25 nM before the test.
For data set [22] the target is unchanged. Put plainly: Ex-Vivo Time course of evaluation for the percentage inhibition of MAO-B for 4 hr at single dose 1 mg/kg through oral gavage (p<0.001). The data set is classed as organism-based. Set-up: dose 1 mg/kg, route oral. The method in brief:
as §1

Data set [23] deals with T2, Amine oxidase [flavin-containing] A. The data set can be described thus: Compound was evaluated for the time-dependence inhibition of MAO-A at 60 minutes of preincubated period. values are same with or without pre-incubation.
For data set [24], the target named is T1, Amine oxidase [flavin-containing] B. The data set can be described thus: Ex-Vivo Time course of evaluation for the percentage inhibition of MAO-B for 24 hr at single dose 100 mg/kg through oral gavage. The class given is organism-based. Set-up: dose 100 mg/kg, route oral.
The target is the same in data set [25]. Put plainly: Compound was evaluated for the time-dependence inhibition of MAO-B at 30 minutes pre-incubation periods. The method in brief: as §4
Data set [26] has the same target. Put plainly: Ex-Vivo Time course of evaluation for the percentage inhibition of MAO-B for 24 hr at once-daily dose for 9 days 100 mg/kg through oral gavage (p<0.001).
Data set [27] has the same target. Put plainly: Compound was evaluated for the reversibility test for the percentage inhibition of MAO B at 6.25 nM after the test. The method in brief: as §3
Data set [28] shares this target. Put plainly: Ex-Vivo Time course of evaluation for the percentage inhibition of MAO-B for 1 hr at single dose 1500 mg/kg through oral gavage (p<0.001). The class given is organism-based. Set-up: dose 1500 mg/kg, route oral. The method, boiled down: as §1
Data set [29] addresses T2, Amine oxidase [flavin-containing] A. The data set can be described thus: In Vitro evaluation for the inhibitory activity on rat brain by MAO-A at 100 uM. The method in brief: as §5
For data set [30], the target named is T1, Amine oxidase [flavin-containing] B. Put plainly: Ex-Vivo Time course of evaluation for the percentage inhibition of MAO-B for 0.5 hr at single dose 5 mg/kg through oral gavage. The arrangement: dose 5 mg/kg, route oral. The data set is classed as organism-based. The method, boiled down: as §1
Data set [31] shares this target. Put plainly: Ex-Vivo Time course of evaluation for the percentage inhibition of MAO-B for 1 hr at single dose 5 mg/kg through oral gavage (p<0.01). The data set is classed as organism-based. The arrangement: dose 5 mg/kg, route oral. The method, boiled down: as §1
Data set [32] has the same target. Put plainly: Ex-Vivo Time course of evaluation for the percentage inhibition of MAO-B for 4 hr at single dose 5 mg/kg through oral gavage. The data set is classed as organism-based. The arrangement: dose 5 mg/kg, route oral. The method, boiled down:
as §1

For the molecule `N#CCCn1nc(-c2ccc(OCc3ccc(Cl)cc3)cc2)oc1=O`, the inhibition at 5 mg/kg was 47% in data set [1]; 30% in data set [2]; 54% in data set [3]; -6% in [4]; 6% in data set [5]. In addition, the half-inhibitory concentration (IC50) in data set [6] was determined as 7.5 nM; in [7], 3300 nM.
Turning to `C#CCN(C)[C@H](C)Cc1ccccc1` [SELEGILINE], the inhibition at 0.00625 µM in [8] and in data set [9] was 21% throughout.
With `N#CCCn1nc(-c2ccc(OCc3ccccc3)cc2)oc1=O`, the IC50 was 2.7 nM in data set [10]; 1.4 nM in [12]; 25 nM in data set [13]; 2.2 nM in data set [6]; greater than 100000 nM in [23]; 2.2 nM in data set [25]. Further, the results for the inhibition at 1500 mg/kg in [11], in [19] and in [28] were 74%, 2% and 91%, respectively. Further, the inhibition at 5 mg/kg in [1] amounted to 83%; in data set [2], 69%; in data set [3] it was 87%; in data set [4], 18%. The inhibition at 1 mg/kg came out at 34% in [14], 86% in data set [15], 18% in data set [17] and 75% in [22]. Also, the figures for the inhibition at 100 mg/kg in data set [16], in [24] and in data set [26] were 90%, 3% and 73%, respectively. This molecule also gave an Inhibition in data set [18] of 10%. Besides, the Selectivity in data set [20] is greater than 71400. In addition, the inhibition at 0.00625 µM in [21] was found to be 35%; in [27] it was 102%.
For `CC(C#N)Cn1nc(-c2ccc(OCc3ccccc3)cc2)oc1=O` (configuration not stated), in [29], the inhibition at 100 µM worked out at 13%. In addition, in data set [6], the concentration for half-maximal inhibition (IC50) came out at 2400 nM.
On to `COc1cccc(COc2ccc(-c3nn(CCC#N)c(=O)o3)cc2)c1`, for which the inhibition at 5 mg/kg was 12% in data set [30]; -3% in data set [4]; 19% in data set [31]; -7% in data set [5]; 6% in data set [32]. The figures for the half-inhibitory concentration (IC50) in data set [6] and in data set [7] were 29 nM and 19000 nM, respectively.

The term inhibition denotes the drop in the measured response relative to a control, in per cent. For orientation: IC50 means the concentration that inhibits the measured activity by half. Read a low IC50 as higher potency. What is called Inhibition is the relative decrease from the control value, in per cent.
